Calls of active or inactive are those of the source. The rule behind the calls is not given here.
What was measured:
[1] = system: Rattus norvegicus; assay: Insulinotropic activity in po dosed Goto-Kakizaki rat assessed as decrease in plasma glucose level administered 1 hr prior to glucose-challenge by oral glucose tolerance test; type: functional
In short: (§1)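 Male GK rats, 41 weeks old, were fasted overnight. They received compound suspended in 0.5% methylcellulose orally, 1–10 mg/kg, 1 h before a 1 g/kg oral glucose load. Tail-vein blood was taken pre-dose, at 0 min and at 10, 30, 60 and 120 min. Plasma glucose was read by autoanalyzer and insulin by radioimmunoassay, with AUC0–120min. n = 6. Williams/Shirley–Williams tests versus vehicle.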

[2] = system: Rattus norvegicus; assay: Insulinotropic activity in Goto-Kakizaki rat assessed as increase in plasma insulin secretion at 1 to 10 mg/kg, po administered 1 hr prior to glucose-challenge by oral glucose tolerance test; type: functional, organism-based; details: TDE = time-dependent effect; in short: as §1
[3] = system: Rattus norvegicus; assay: Insulinotropic activity in po dosed Goto-Kakizaki rat assessed as increase in plasma insulin secretion administered 1 hr prior to glucose-challenge by oral glucose tolerance test; type: functional; in short: as §1
[4] = system: Rattus norvegicus; assay: Insulinotropic activity in Goto-Kakizaki rat assessed as decrease in plasma glucose level at 1 to 10 mg/kg, po administered 1 hr prior to glucose-challenge by oral glucose tolerance test; type: functional, organism-based; details: TDE = time-dependent effect; in short: as §1
[5] = biological target: T1, Free fatty acid receptor 1 (Homo sapiens, UniProt O14842); assay: Agonist activity at human GP40 receptor expressed in CHO cells assessed as increase in intracellular calcium level at 10 uM for 90 secs by FLIPR assay in the presence of 0.1% BSA relative to gamma-linolenic acid; type: functional, cell-based
T1 sequence (O14842 whole entry): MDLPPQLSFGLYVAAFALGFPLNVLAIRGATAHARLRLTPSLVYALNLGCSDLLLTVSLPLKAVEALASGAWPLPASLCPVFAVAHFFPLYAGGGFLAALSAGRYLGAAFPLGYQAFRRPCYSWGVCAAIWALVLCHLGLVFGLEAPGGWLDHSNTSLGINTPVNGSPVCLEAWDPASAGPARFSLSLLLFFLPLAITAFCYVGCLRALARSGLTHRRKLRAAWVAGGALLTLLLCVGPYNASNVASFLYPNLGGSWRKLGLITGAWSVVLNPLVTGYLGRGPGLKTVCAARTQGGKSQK
In short: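 CHO dhfr cells stably expressing human GPR40/FFA1 (NM_005303) plated overnight at 37 °C, 5% CO₂, then loaded 60 min at 37 °C with Fluo 4 AM (2.5 μg/mL), 2.5 mmol/L probenecid and 0.1% fatty acid-free BSA. Ca²⁺ rise after compound addition read on FLIPR Tetra for 90 s. Activity = (test − vehicle)/(10 μM γ-linolenic acid − vehicle) × 100.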

[6] = system: Rattus norvegicus; assay: Insulinotropic activity in Goto-Kakizaki rat assessed as increase in plasma insulin secretion at 1 to 10 mg/kg, po after 1 hr measured at glucose charge (0 mins)
[7] = system: Rattus norvegicus; assay: Insulinotropic activity in po dosed fasted Wistar fatty rat assessed as […] administered 1 hr prior to glucose-challenge by oral glucose tolerance test relative to vehicle control; type: functional
In short: (§2)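 Female Wistar fatty rats, 12–17 weeks old, were fasted overnight. They were dosed orally with compound in 0.5% methylcellulose 1 h (1 mg/kg) or 4 h (3 mg/kg) before a 1 g/kg oral glucose load. Plasma glucose was sampled to 120 min, n = 6. Effective dose was defined by statistical significance on plasma glucose AUC versus vehicle.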

[8] = system: Rattus norvegicus; assay: Insulinotropic activity in po dosed fasted Wistar fatty rat assessed as […] administered 4 hr prior to glucose-challenge by oral glucose tolerance test relative to vehicle control; type: functional; in short: as §2
[9] = Lipophilicity, log D of the compound at pH 7.4 by HPLC analysis; type: physicochemical; details: buffer
In short: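 Log D at pH 7.4 was estimated from HPLC relative retention time against standard compounds.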

[10] = biological target: Free fatty acid receptor 1 (Rattus norvegicus, UniProt Q8K3T4); assay: Displacement of 3-[4-({2',6'-dimethyl-6-[(4-[3H])-phenylmethoxy]biphenyl-3-yl}methoxy)phenyl]propanoic acid from rat GPR40 expressed in CHO cells after 90 mins by liquid scintillation counting in the presence of 0.2%BSA; type: cell-based
Free fatty acid receptor 1 (Rattus norvegicus, UniProt Q8K3T4), sequence (Q8K3T4 whole entry): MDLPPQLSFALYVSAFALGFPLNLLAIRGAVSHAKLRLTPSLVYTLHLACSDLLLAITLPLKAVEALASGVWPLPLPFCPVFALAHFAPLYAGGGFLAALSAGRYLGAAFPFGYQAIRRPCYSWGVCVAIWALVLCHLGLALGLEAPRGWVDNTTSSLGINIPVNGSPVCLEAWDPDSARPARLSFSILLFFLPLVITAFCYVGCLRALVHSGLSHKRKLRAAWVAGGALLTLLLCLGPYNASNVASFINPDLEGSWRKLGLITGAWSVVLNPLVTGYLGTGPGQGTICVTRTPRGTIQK
In short: (§3)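 Membranes came from CHO lines stably expressing human or rat GPR40/FFA1. Assay buffer was 25 mmol/L Tris-HCl pH 7.5 with 5 mmol/L EDTA, protease inhibitors, 0.05% CHAPS and 0.2% fatty-acid-free BSA. Compounds competed with 2 or 6 nmol/L tritiated phenylpropanoic acid ligand for 90 min at room temperature. Bound ligand was filtered and counted by scintillation. Nonspecific binding used 10 μmol/L unlabeled ligand. IC50 was converted to Ki by Cheng–Prusoff using the measured Kd.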

[11] = biological target: T1, Free fatty acid receptor 1; assay: Agonist activity at human GP40 receptor expressed in CHO cells assessed as increase in intracellular calcium level for 90 secs by FLIPR assay in the presence of 0.1% BSA; type: functional, cell-based
[12] = system: HepG2; assay: Induction of apoptosis in human HepG2 cells assessed as caspase 3/7 activity at 30 uM after 1 day by CaspaseGlo assay relative to staurosporine; type: cell-based; details: hepg2, 24 h
In short: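 HepG2 cells were seeded at 2 × 10⁴ cells/well. They were exposed to compounds for 1 day in DMEM with 0.5% FBS, 2 mM L-glutamine and 1 mM pyruvate. Caspase-3/7 was read by Caspase-Glo luminescence, n = 3. Values are % = (RLU compound − RLU 1% DMSO)/(RLU 30 μM staurosporine − RLU 1% DMSO) × 100.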

[13] = biological target: T1, Free fatty acid receptor 1; assay: Displacement of 3-[4-({2',6'-dimethyl-6-[(4-[3H])-phenylmethoxy]biphenyl-3-yl}methoxy)phenyl]propanoic acid from human GPR40 expressed in CHO cells after 90 mins by liquid scintillation counting in the presence of 0.2% BSA; type: cell-based; in short: as §3

Efficacy [5] [%]	logD [9]	Ki [10] [nM]	EC50 [11] [nM]	Ki [13] [nM]	Structure (SMILES)	Activity [1]	Activity [2]	Activity [3]	Activity [4]	Activity [6]	minimal effective dose ([1]; read-out: MED) [mg/kg]	minimal effective dose ([3]; read-out: MED) [mg/kg]	ED [7]	ED [8]	Activity [12] [%]
107	–	–	–	–	Cc1cc(OCCCS(C)(=O)=O)cc(C)c1-c1cccc(COc2ccc3c(c2)OC[C@H]3CC(=O)O)c1 [listing 1 of 2 here]	Dose-dependent effect	tde	Dose-dependent effect	tde	Active	–	–	–	–	–
–	–	–	–	–	Cc1cc(OCCCS(C)(=O)=O)cc(C)c1-c1cccc(COc2ccc3c(c2)OC[C@H]3CC(=O)O)c1.O	–	–	–	–	–	3	10	1 mg/kg	3 mg/kg	–
107	2.73	170	14	37	CCS(=O)(=O)CCOc1cc(C)c(-c2cccc(COc3ccc4c(c3)OC[C@H]4CC(=O)O)c2)c(C)c1	–	–	–	–	–	–	–	–	3 mg/kg	-1.3
107	4.27	360	18	12	Cc1nc(C)c(COc2cc(C)c(-c3cccc(COc4ccc5c(c4)OC[C@H]5CC(=O)O)c3)c(C)c2)s1	–	–	–	–	–	–	–	–	–	23.1
103	2.84	510	290	300	Cc1cc(OC2CCS(=O)(=O)CC2)cc(C)c1-c1cccc(COc2ccc3c(c2)OC[C@@H]3CC(=O)O)c1	–	–	–	–	–	–	–	–	–	1.3
107	3.22	170	17	31	Cc1cc(OCCCN2CCCC2=O)cc(C)c1-c1cccc(COc2ccc3c(c2)OC[C@H]3CC(=O)O)c1	–	–	–	–	–	–	–	–	–	3.9
104	2.68	200	16	18	Cc1cc(OCCCS(C)(=O)=O)c(F)c(C)c1-c1cccc(COc2ccc3c(c2)OC[C@H]3CC(=O)O)c1	–	–	–	–	–	–	–	1 mg/kg	3 mg/kg	-1.1
107	3.1	66	19	8.8	Cc1cc(OC2CCN(C)CC2)cc(C)c1-c1cccc(COc2ccc3c(c2)OC[C@H]3CC(=O)O)c1.Cl	–	–	–	–	–	–	–	–	inactive	-1.3
103	3.83	300	–	–	CCOCCOc1cc(C)c(-c2cccc(COc3ccc4c(c3)OCC4CC(=O)O)c2)c(C)c1 (racemic)	–	–	–	–	–	–	–	–	–	3.2
107	3.8	190	17	15	Cc1cc(OCc2cccc3nccn23)cc(C)c1-c1cccc(COc2ccc3c(c2)OC[C@H]3CC(=O)O)c1	–	–	–	–	–	–	–	–	–	17.7
104	3.07	110	16	19	Cc1cc(OCCCS(C)(=O)=O)c(Cl)c(C)c1-c1cccc(COc2ccc3c(c2)OC[C@H]3CC(=O)O)c1	–	–	–	–	–	–	–	–	–	8.3
104	3.35	400	29	40	Cc1c(C)c(-c2cccc(COc3ccc4c(c3)OC[C@H]4CC(=O)O)c2)c(C)c(C)c1OC1CCS(=O)(=O)CC1	–	–	–	–	–	–	–	–	–	12.3
103	3.86	7400	–	–	CCOCCOc1cc(C)c(-c2cccc(COc3ccc4c(c3)OC[C@@H]4CC(=O)O)c2)c(C)c1	–	–	–	–	–	–	–	–	–	10.5
103	2.77	210	39	83	Cc1cc(OC2CCS(=O)(=O)CC2)cc(C)c1-c1cccc(COc2ccc3c(c2)OCC3CC(=O)O)c1 (racemic)	–	–	–	–	–	–	–	–	–	0.4
103	3.88	110	18	25	Cc1cc(OCC2(C)COC2)cc(C)c1-c1cccc(COc2ccc3c(c2)OC[C@H]3CC(=O)O)c1	–	–	–	–	–	–	–	–	–	21.1
103	3.86	240	–	–	CCOCCOc1cc(C)c(-c2cccc(COc3ccc4c(c3)OC[C@H]4CC(=O)O)c2)c(C)c1	–	–	–	–	–	–	–	–	–	1.5
107	2.43	170	13	24	Cc1cc(OCC2(O)CCS(=O)(=O)CC2)cc(C)c1-c1cccc(COc2ccc3c(c2)OC[C@H]3CC(=O)O)c1	–	–	–	–	–	–	–	inactive	3 mg/kg	-1.8
103	3.88	2200	270	270	Cc1cc(OCC2(C)COC2)cc(C)c1-c1cccc(COc2ccc3c(c2)OC[C@@H]3CC(=O)O)c1	–	–	–	–	–	–	–	–	–	20.9
104	3.17	56	17	11	CCc1cc(OCCCS(C)(=O)=O)cc(CC)c1-c1cccc(COc2ccc3c(c2)OC[C@H]3CC(=O)O)c1	–	–	–	–	–	–	–	–	–	12.4
104	3.53	59	17	12	Cc1c(Cl)c(OCCCS(C)(=O)=O)c(Cl)c(C)c1-c1cccc(COc2ccc3c(c2)OC[C@H]3CC(=O)O)c1	–	–	–	–	–	–	–	–	–	16.1
103	3.86	83	24	21	Cc1cc(OCC2(C)COC2)cc(C)c1-c1cccc(COc2ccc3c(c2)OCC3CC(=O)O)c1 (racemic)	–	–	–	–	–	–	–	–	–	23.6
104	3.12	120	18	33	Cc1c(C)c(-c2cccc(COc3ccc4c(c3)OC[C@H]4CC(=O)O)c2)c(C)c(C)c1OCCCS(C)(=O)=O	–	–	–	–	–	–	–	–	–	-1.1
103	2.75	170	22	36	Cc1cc(OC2CCS(=O)(=O)CC2)cc(C)c1-c1cccc(COc2ccc3c(c2)OC[C@H]3CC(=O)O)c1	–	–	–	–	–	–	–	1 mg/kg	3 mg/kg	-2.5
104	2.95	270	19	31	Cc1cc(OC2CCS(=O)(=O)CC2)c(F)c(C)c1-c1cccc(COc2ccc3c(c2)OC[C@H]3CC(=O)O)c1	–	–	–	–	–	–	–	–	–	7.9
–	2.58	–	–	–	Cc1cc(OCCCS(C)(=O)=O)cc(C)c1-c1cccc(COc2ccc3c(c2)OC[C@H]3CC(=O)O)c1 [listing 2 of 2 here]	–	–	–	–	–	–	–	–	–	-2.1

Reference: ChEMBL document CHEMBL2046398, “Optimization of (2,3-dihydro-1-benzofuran-3-yl)acetic acids: discovery of a non-free fatty acid-like, highly bioavailable G protein-coupled receptor 40/free fatty acid receptor 1 agonist as a glucose-dependent insulinotropic agent” (J Med Chem, 2012)
